Measurements as given in ChEMBL document CHEMBL4689842, “EUbOPEN Chemogenomics Library wave 1” (2021).
Where “and” joins values, the source holds several entries; their conditions need not be identical. Equal values may be shown once.

How the values were obtained:
Format in all cases: toxicity, cell-based
U2OS [1] = test: Multiplex assay against U2OS; details: human, 1 µM, compound concentration 1 uM
In short: (§1)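 On a CQ1 microscope at 37°C and 5% CO2, live cells were imaged after compound addition. They had been stained at seeding with Hoechst33342, BioTracker Green Microtubule Cytoskeleton Dye, MitoTracker Red and Annexin V Alexa Fluor 680. CellPathfinder machine-learning gating assigned cells to Hoechst high-intensity objects or normal cells, normal cells to healthy, pyknosed or fragmented nuclei, and pyknosed cells to mitotic or apoptotic. Tubulin, mitochondrial-mass and membrane-permeability phenotypes are per cents of healthy-nucleus cells.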

HEK-293T [2] = test: Incucyte cell viability with HEK293T; details: human, 10 µM, compound concentration 10 uM; also: filed as whole numbers so only -1 and 0 and 1 occur
U2OS [3] = test: Incucyte cell viability with U2OS; details: human, 10 µM, compound concentration 10 uM; also: filed as whole numbers so only -1 and 0 and 1 occur
Fibroblast [4] = test: Multiplex assay against human fibroblast; details: 1 µM, compound concentration 1 uM; in short: as §1
HEK-293T [5] = test: Multiplex assay against HEK293T; details: human, 1 µM, compound concentration 1 uM; in short: as §1
Fibroblast [6] = test: Incucyte cell viability with human fibroblast; details: 10 µM, compound concentration 10 uM; also: filed as whole numbers so only -1 and 0 and 1 occur
[7] = 6 h, replicate number 1, timepoint 6 hours
[8] = 12 h, replicate number 1, timepoint 12 hours
[9] = 18 h, replicate number 1, timepoint 18 hours
[10] = 24 h, replicate number 1, timepoint 24 hours

## FC(F)c1nc2ccccc2n1-c1nc(N2CCOCC2)nc(N2CCOCC2)n1 [ZSTK-474]
U2OS [1]; 12 h, replicate 1
  Population Fragmented Nuclei (%): 3%
  Population Healthy Nuclei (%): 89% and 87%
  Population Hoechst High Intensity Objects (%): 4% and 3%
  Population Membrane Permeable-Phenotype (%): 18% and 7%
  Population Mitotic Cells (%): 56% and 88%
  Population Normal (%): 95% and 96%
  Population Pyknosed Nuclei (%): 7% and 6%
  Population Tubulin-Different-Phenotype (%): 13% and 23%
  Total Cell Count: 134 and 206
U2OS [1]; 12 h, replicate 2
  Population Fragmented Nuclei (%): 8% and 5%
  Population Healthy Nuclei (%): 85%
  Population Hoechst High Intensity Objects (%): 14% and 10%
  Population Membrane Permeable-Phenotype (%): 21% and 13%
  Population Mitochondria Different-Phenotype (%): 9% and 18%
  Population Mitotic Cells (%): 83% and 28%
  Population Normal (%): 85% and 89%
  Population Pyknosed Nuclei (%): 5%
  Population Tubulin-Different-Phenotype (%): 20% and 35%
  Total Cell Count: 147 and 107
U2OS [1]; 24 h, replicate 1
  Population Healthy Nuclei (%): 90%
  Population Hoechst High Intensity Objects (%): 2%
  Population Mitochondria Different-Phenotype (%): 4% and 12%
  Population Normal (%): 97%
  Population Pyknosed Nuclei (%): 4% and 3%
  Population Tubulin-Different-Phenotype (%): 12% and 25%
  Total Cell Count: 190 and 236
U2OS [1]; 24 h, replicate 2
  Population Apoptotic (%): 28% and 50%
  Population Fragmented Nuclei (%): 4% and 6%
  Population Healthy Nuclei (%): 89%
  Population Hoechst High Intensity Objects (%): 11% and 4%
  Population Membrane Permeable-Phenotype (%): 20% and 11%
  Population Mitochondria Different-Phenotype (%): 9% and 20%
  Population Mitotic Cells (%): 71% and 50%
  Population Normal (%): 88% and 95%
  Population Pyknosed Nuclei (%): 5%
  Population Tubulin-Different-Phenotype (%): 20% and 36%
  Total Cell Count: 188 and 114
HEK-293T [2]; [7]
  Growth Rate: 0
HEK-293T [2]; [8]
  Growth Rate: 0
HEK-293T [2]; [9]
  Growth Rate: 0
HEK-293T [2]; [10]
  Growth Rate: 0
U2OS [3]; 0 h, replicate number 1, timepoint 0 hours
  Growth Rate: 1
U2OS [3]; [7]
  Growth Rate: 1
U2OS [3]; [8]
  Growth Rate: 1
U2OS [3]; 12 h, replicate number 2, timepoint 12 hours
  Growth Rate: 0
U2OS [3]; [9]
  Growth Rate: 0
U2OS [3]; [10]
  Growth Rate: 0
Fibroblast [4]; 12 h, replicate 1
  Population Apoptotic (%): 75% and 78%
  Population Fragmented Nuclei (%): 31% and 20%
  Population Healthy Nuclei (%): 54% and 67%
  Population Hoechst High Intensity Objects (%): 15% and 11%
  Population Mitochondria Different-Phenotype (%): 3% and 1%
  Population Mitotic Cells (%): 25% and 21%
  Population Normal (%): 84% and 88%
  Population Pyknosed Nuclei (%): 14% and 11%
  Total Cell Count: 268 and 222
Fibroblast [4]; 12 h, replicate 2
  Population Fragmented Nuclei (%): 71% and 55%
  Population Healthy Nuclei (%): 26% and 37%
  Population Hoechst High Intensity Objects (%): 40% and 37%
  Population Membrane Permeable-Phenotype (%): 0% and 6%
  Population Mitochondria Different-Phenotype (%): 14% and 26%
  Population Mitotic Cells (%): 100% and 66%
  Population Normal (%): 59% and 62%
  Total Cell Count: 88 and 64
Fibroblast [4]; 24 h, replicate 1
  Population Apoptotic (%): 63% and 76%
  Population Fragmented Nuclei (%): 24% and 22%
  Population Healthy Nuclei (%): 61% and 64%
  Population Hoechst High Intensity Objects (%): 12%
  Population Membrane Permeable-Phenotype (%): 3% and 1%
  Population Mitotic Cells (%): 36% and 24%
  Population Normal (%): 87%
  Population Pyknosed Nuclei (%): 14% and 12%
  Population Tubulin-Different-Phenotype (%): 18% and 0%
  Total Cell Count: 235 and 226
Fibroblast [4]; 24 h, replicate 2
  Population Apoptotic (%): 0%
  Population Fragmented Nuclei (%): 72% and 63%
  Population Healthy Nuclei (%): 23% and 34%
  Population Hoechst High Intensity Objects (%): 40% and 33%
  Population Membrane Permeable-Phenotype (%): 8% and 7%
  Population Mitochondria Different-Phenotype (%): 8% and 23%
  Population Mitotic Cells (%): 100%
  Population Normal (%): 60% and 66%
  Population Pyknosed Nuclei (%): 3% and 2%
  Total Cell Count: 85 and 57
HEK-293T [5]; 12 h, replicate 1
  Population Apoptotic (%): 22% and 20%
  Population Fragmented Nuclei (%): 18% and 14%
  Population Healthy Nuclei (%): 59% and 50%
  Population Hoechst High Intensity Objects (%): 16% and 20%
  Population Membrane Permeable-Phenotype (%): 7% and 5%
  Population Mitochondria Different-Phenotype (%): 6% and 13%
  Population Mitotic Cells (%): 77% and 79%
  Population Normal (%): 83% and 79%
  Population Pyknosed Nuclei (%): 22% and 35%
  Total Cell Count: 600 and 593
HEK-293T [5]; 12 h, replicate 2
  Population Apoptotic (%): 18% and 16%
  Population Fragmented Nuclei (%): 5% and 9%
  Population Healthy Nuclei (%): 86% and 85%
  Population Membrane Permeable-Phenotype (%): 4% and 3%
  Population Mitotic Cells (%): 81% and 83%
  Population Normal (%): 90% and 97%
  Population Pyknosed Nuclei (%): 8% and 4%
  Total Cell Count: 1084 and 1487
HEK-293T [5]; 24 h, replicate 1
  Population Apoptotic (%): 28% and 17%
  Population Fragmented Nuclei (%): 16% and 15%
  Population Healthy Nuclei (%): 54% and 72%
  Population Hoechst High Intensity Objects (%): 19% and 13%
  Population Membrane Permeable-Phenotype (%): 8%
  Population Mitotic Cells (%): 71% and 82%
  Population Normal (%): 80% and 86%
  Population Pyknosed Nuclei (%): 28% and 11%
  Total Cell Count: 526 and 650
HEK-293T [5]; 24 h, replicate 2
  Population Apoptotic (%): 12% and 13%
  Population Fragmented Nuclei (%): 11% and 31%
  Population Healthy Nuclei (%): 79% and 66%
  Population Hoechst High Intensity Objects (%): 11% and 4%
  Population Membrane Permeable-Phenotype (%): 10% and 6%
  Population Mitotic Cells (%): 87% and 86%
  Population Normal (%): 88% and 95%
  Total Cell Count: 1133 and 2662
Fibroblast [6]; 0 h, replicate number 2, timepoint 0 hours
  Growth Rate: 0
Fibroblast [6]; [7]
  Growth Rate: 0
Fibroblast [6]; [8]
  Growth Rate: 0
Fibroblast [6]; [9]
  Growth Rate: 0
Fibroblast [6]; [10]
  Growth Rate: 0
